Results reported in ChEMBL document CHEMBL1148304, “Discovery of embelin as a cell-permeable, small-molecular weight inhibitor of XIAP through structure-based computational screening of a traditional herbal medicine three-dimensional structure database” (J Med Chem, 2004).
Where “and” joins values, the source holds several entries; their conditions need not be identical. Equal entries are not always repeated. Each block holds one molecule with its values, some of them ahead of it. Where a SMILES comes first, the peptide text is derived from it. The star is where a group is joined. X1 = O=C(ON1C(=O)CCC1=O)c1cccc(-c2c3ccc(=O)cc-3oc3cc(O)ccc23)c1C(=O)*

Assays:
[1] = biological target: T1, E3 ubiquitin-protein ligase XIAP (Homo sapiens, UniProt P98170); assay: Compound was tested for inhibitory activity towards XIAP BIR3 protein
T1 sequence (P98170 whole entry): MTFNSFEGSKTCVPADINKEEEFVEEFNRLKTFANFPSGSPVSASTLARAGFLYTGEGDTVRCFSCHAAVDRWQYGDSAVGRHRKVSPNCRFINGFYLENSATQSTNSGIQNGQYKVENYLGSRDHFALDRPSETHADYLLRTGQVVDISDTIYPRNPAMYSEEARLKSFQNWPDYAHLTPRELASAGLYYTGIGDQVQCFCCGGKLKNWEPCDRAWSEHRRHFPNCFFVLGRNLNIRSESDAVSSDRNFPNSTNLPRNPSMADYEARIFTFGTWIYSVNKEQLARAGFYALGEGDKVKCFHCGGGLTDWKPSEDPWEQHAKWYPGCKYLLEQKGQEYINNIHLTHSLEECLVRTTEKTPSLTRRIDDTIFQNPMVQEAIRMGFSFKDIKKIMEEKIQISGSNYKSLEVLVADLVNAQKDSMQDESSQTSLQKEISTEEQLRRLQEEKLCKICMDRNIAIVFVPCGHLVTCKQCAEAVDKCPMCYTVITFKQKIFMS

[2] = biological target: T1, E3 ubiquitin-protein ligase XIAP; assay: Dissociation constant for XIAP BIR3 protein in FP-based binding assay
[3] = biological target: T1, E3 ubiquitin-protein ligase XIAP; assay: Dissociation constant for XIAP BIR3 protein using different binding assay
[4] = test system: PC-3; assay: Percent of PC-3 cells stained for activated caspase-9 after incubation with 20 uM of compound for 42h; format: functional, Homo sapiens
Method in brief: (§1)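 PC-3 cells seeded 1 × 10^6 per well, exposed to compound or DMSO vehicle for 42 h; parallel control had pan-caspase inhibitor Z-VAD-FMK added 5 min before compound. Cells in complete medium labeled with Red-LEHD-FMK 0.5 h at 37 °C, 5% CO2, washed; active caspase-9 scored by flow cytometry in PI channel as % positive cells.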

[5] = test system: Jurkat; assay: Induction of apoptosis by etoposide in Jurkat vec cells at a dose of 2.5 uM for 72 h; format: functional, Homo sapiens
Method in brief: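 Stably vector-transfected Jurkat cells exposed to etoposide 2.5 µM for 72 h in the cell growth assay; reported as % of cells killed.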

[6] = test system: PrEC; assay: Inhibitory concentration of compound against growth of PrEC cells in vitro; format: functional, cell-based; conditions: Homo sapiens
Method in brief: (§2)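 WST-1 growth assay: 5000 cells/well in medium with 10% FBS, serial compound concentrations in triplicate for 4–5 days (five days per legend); WST-1 added 1–3 h at 37 °C, absorbance 450 nm corrected at 650 nm. Growth as % of vehicle-control absorbance; IC50 by sigmoid curve fit; experiment repeated three times.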

[7] = test system: PC-3; assay: Percent of PC-3 cells underwent apoptosis after incubation with 25 uM of compound for 48 hr; format: functional, Homo sapiens
Method in brief: (§3)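 PC-3 cells, 1 × 10^6 per well, treated in triplicate with compound for 48 h, trypsinized, PBS-washed, stained with Annexin V-FITC plus propidium iodide; flow cytometry, reported as % Annexin V-FITC-positive apoptotic cells; three separate experiments.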

[8] = test system: PC-3; assay: Activation of caspase-9 by embelin in PC-3 prostate cancer cells at a concentration of 20 uM; format: functional, Homo sapiens; method in brief: as §1
[9] = test system: PC-3; assay: Compound was tested for inhibition of PC-3 prostate cancer cells; format: functional, cell-based; conditions: Homo sapiens; method in brief: as §2
[10] = test system: LNCaP; assay: Compound was tested for inhibition of LnCap prostate cancer cells; format: functional, cell-based; conditions: Homo sapiens; method in brief: as §2
[11] = test system: PC-3; assay: Induction of apoptosis by embelin in PC-3 prostate cancer cells at a concentration of 25 uM for 48 h; format: functional, Homo sapiens; method in brief: as §3
[12] = test system: PC-3; assay: Inhibitory concentration of compound against growth of PC-3 cells in vitro; format: functional, cell-based; conditions: Homo sapiens; method in brief: as §2
[13] = test system: WI-38; assay: Inhibitory concentration of compound against growth of WI-38 cells in vitro; format: functional, cell-based; conditions: Homo sapiens; method in brief: as §2
[14] = test system: PC-3; assay: Activation of caspase-9 by embelin in PC-3 prostate cancer cells at a concentration of 40 uM; format: functional, Homo sapiens; method in brief: as §1
[15] = test system: PC-3; assay: Induction of apoptosis by embelin in PC-3 prostate cancer cells at a concentration of 50 uM for 48 h; format: functional, Homo sapiens; method in brief: as §3
[16] = test system: PC-3; assay: Percent of PC-3 cells underwent apoptosis after incubation with 50 uM of compound for 48 hr; format: functional, Homo sapiens; method in brief: as §3
[17] = test system: PC-3; assay: Percent of PC-3 cells stained for activated caspase-9 after incubation with 40 uM of compound for 42h; format: functional, Homo sapiens; method in brief: as §1
[18] = test system: WI-38 5000; assay: Selectivity in normal human fibroblast cell line, WI-38 cells; format: functional, cell-based; method in brief: as §2
[19] = test system: PrEC; assay: Selectivity in normal human prostate epithelial cells (PrEC); format: functional, cell-based; method in brief: as §2
[20] = test system: Jurkat; assay: Inhibitory concentration of compound against Jurkat-Vec cells; format: functional, cell-based; conditions: Homo sapiens
Method in brief: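 Stably vector-transfected Jurkat T cells kept in RPMI 1640 with 10% fetal calf serum and 1 µg/mL puromycin; growth read by WST-1 as for prostate lines: 5000 cells/well, triplicate concentrations, 4–5 days, absorbance 450/650 nm versus vehicle control, IC50 from sigmoid fit.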

[21] = test system: LNCaP; assay: Inhibitory concentration of compound against growth of LNCaP cells in vitro; format: functional, cell-based; conditions: Homo sapiens; method in brief: as §2
[22] = test system: Jurkat; assay: Percent of Jurkat-XIAP cells killed after 72 hr of 10 uM of compound administration; conditions: human
[23] = test system: Jurkat; assay: Percent of Jurkat-Vec cells killed after 72 hr of 2.5 uM of compound administration; format: cell-based; conditions: human
Method in brief: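 Jurkat T cells stably carrying empty vector, kept in RPMI 1640 with 10% fetal calf serum and 1 µg/mL puromycin at 37 °C, 5% CO2. Cell growth assay at 5000 cells/well in 10% FBS medium, drug added in triplicate for 72 h. WST-1 then added for 1-3 h at 37 °C. Absorbance read at 450 nm, corrected at 650 nm, and compared with vehicle-control wells.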

[24] = test system: Jurkat; assay: Percent of Jurkat-XIAP cells killed after 72 hr of 2.5 uM of compound administration; conditions: human

- IC50 [1]: 0.57 µM
Structure (SMILES): C[C@H](N)C(=O)N[C@@H](CCCNC(=N)N)C(=O)N1CCC[C@H]1C(=O)N[C@@H](Cc1ccccc1)C(=O)N[C@@H](C)C(=O)N[C@@H](CCC(N)=O)C(=O)N[C@@H](CCCCNC(=O)c1c(C(=O)ON2C(=O)CCC2=O)cccc1-c1c2ccc(=O)cc-2oc2cc(O)ccc12)C(=O)O (H-ARPFAQK(X1)-OH)

- Kd [2]: 0.038 µM
- Kd [3]: 0.02 µM
Structure (SMILES): C[C@H](N)C(=O)N[C@@H](CCCNC(=N)N)C(=O)N1CCC[C@H]1C(=O)N[C@@H](Cc1ccccc1)C(=O)N[C@@H](C)C(=O)N[C@@H](CCC(N)=O)C(=O)N[C@@H](CCCCN)C(=O)O (H-ARPFAQK-OH)

- IC50 [1]: 4.1 µM
- IC50 [9]: 3.7 µM
- IC50 [10]: 5.7 µM
- IC50 [12]: 3.7 µM
- IC50 [20]: 20 µM
- IC50 [21]: 5.7 µM
Structure (SMILES): CCCCCCCCCCCC1=C(O)C(=O)C=C(O)C1=O [EMBELIN]
- Staining [4]: 33%
- Induction [5]: 94.3% and 59%
- IC50 [6]: 20.1 µM
- Apoptosis [7]: 30%
- Induction [8]: 33%
- Induction [11]: 30%
- IC50 [13]: 19.3 µM
- Induction [14]: 62.1%
- Induction [15]: 75%
- Apoptosis [16]: 75%
- Staining [17]: 62.1%
- IC50 [18]: 19.3 µM
- IC50 [19]: 20.1 µM

Structure (SMILES): COc1cc([C@@H]2c3cc4c(cc3[C@@H](O[C@@H]3O[C@@H]5CO[C@@H](C)O[C@H]5[C@H](O)[C@H]3O)[C@H]3COC(=O)[C@H]23)OCO4)cc(OC)c1O [ETOPOSIDE]
- Death [22]: 85%
- Death [23]: 94.3%
- Death [24]: 59%
